Results from ChEMBL document CHEMBL3120097, “HCV NS5A replication complex inhibitors. Part 4. Optimization for genotype 1a replicon inhibitory activity” (J Med Chem, 2014).

Tests used:
[1] = tested on: Bovine viral diarrhea virus 1; experiment: Antiviral activity against BVDV infected in bovine MDBK cells after 72 hrs by luciferase reporter gene assay; assay type: functional, organism-based; settings: Bovine viral diarrhea virus isolates and strains
[2] = Cytotoxicity against bovine MDBK cells after 3 days by CellTitre-Blue assay; assay type: cell-based, Bos taurus; settings: cattle
Hepatitis C virus [3] = experiment: Antiviral activity against HCV genotype 1b infected in human HuH7 cells after 72 hrs by FRET assay; assay type: functional, organism-based, Hepacivirus hominis; settings: Huh-7, 72 h
Outline: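 Replicon cells seeded 10K/well, attached overnight; compounds added with 0.5% v/v DMSO vehicle controls, typically 72 h. Alamar blue read first, then cells PBS-rinsed and lysed with reagent holding 150 mM NaCl and 20 μM final EDANS/DABCYL NS3 protease peptide; kinetic fluorescence 340/490 nm. EC₅₀ = concentration halving background-subtracted FRET signal versus DMSO wells.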

Hepatitis C virus [4] = experiment: Antiviral activity against HCV genotype 1a H77c infected in human HuH7 cells after 5 days by ELISA; assay type: functional, organism-based, Hepacivirus hominis; settings: Huh-7, 120 h
Outline: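 Genotype 1a (H77c) replicon cells, 1.5 × 10⁴/well in DMEM + 10% FBS, attached overnight at 37 °C; serially diluted compounds (in FBS-free DMEM) added, 5 days at 37 °C. Cells dried overnight at 37 °C to fix, Triton-permeabilized, casein-blocked; NS5A antiserum then HRP secondary, chemiluminescent read. Inhibition relative to untreated wells; background set with 500 nM NS3 inhibitor.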

Hepatitis C virus [5] = experiment: Antiviral activity against HCV genotype 1a H77c infected in human HuH7 cells after 3 days by luciferase reporter gene assay; assay type: functional, organism-based, Hepacivirus hominis; settings: Huh-7, 72 h
Outline: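 Titrated compounds in 384-well plates seeded with replicon cells, 2.4 × 10³/well in DMEM with 4% FCS, final DMSO 0.5% v/v; 3 days at 37 °C. Renilla luciferase read with EnduRen substrate at […] final after ≥1 h at 37 °C; EC₅₀ from four-parameter logistic fit.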

SMILES	EC50 [1]	CC50 at 72 h [2]	EC50 (Hepatitis C virus [3])	EC50 (Hepatitis C virus [4])	EC50 (Hepatitis C virus [5])
O=C(Nc1ccc(/C=C/c2ccc(NC(=O)[C@@H]3CCCN3C(=O)c3cccc4ccccc34)cc2)cc1)[C@@H]1CCCN1C(=O)c1cccc2ccccc12	> 5000 nM	> 10000 nM	1600 nM	> 10000 nM	–
CCc1ccccc1C(=O)N1CCC[C@H]1C(=O)Nc1ccc(/C=C/c2ccc(NC(=O)[C@@H]3CCCN3C(=O)c3ccccc3CC)cc2)cc1	4700 nM	> 10000 nM	–	–	–
O=C(Nc1ccc(-c2cnc(-c3ccc(NC(=O)[C@@H]4CCCN4C(=O)Cc4ccccc4)cc3)o2)cc1)[C@@H]1CCCN1C(=O)Cc1ccccc1	> 10000 nM	3300 nM	–	–	1510 nM
O=C(Nc1ccc(C#Cc2ccc(NC(=O)[C@@H]3CCCN3C(=O)Cc3ccccc3)cc2)cc1)[C@@H]1CCCN1C(=O)Cc1ccccc1	> 10000 nM	> 10000 nM	–	–	> 10000 nM
O=C(Nc1ccc(/C=C/c2ccc(NC(=O)[C@@H]3CCCN3C(=O)c3nccc4ccccc34)cc2)cc1)[C@@H]1CCCN1C(=O)c1nccc2ccccc12	6400 nM	> 10000 nM	–	390 nM	–
COc1cccc2c(C(=O)N3CCC[C@H]3C(=O)Nc3ccc(-c4cnc(-c5ccc(NC(=O)[C@@H]6CCCN6C(=O)c6nc(Cl)cc7c(OC)cccc67)cc5)o4)cc3)nc(Cl)cc12	> 10000 nM	> 10000 nM	34 nM	–	52 nM
O=C(Nc1ccc(/C=C/c2ccc(NC(=O)[C@@H]3CCCN3C(=O)c3ccc4ccccc4n3)cc2)cc1)[C@@H]1CCCN1C(=O)c1ccc2ccccc2n1	> 5000 nM	> 10000 nM	200 nM	590 nM	–
O=C(Nc1ccc(/C=C/c2ccc(NC(=O)[C@@H]3CCCN3C(=O)c3cncc4ccccc34)cc2)cc1)[C@@H]1CCCN1C(=O)c1cncc2ccccc12	42 nM	> 10000 nM	140 nM	1400 nM	–
O=C(Nc1ccc(/C=C/c2ccc(NC(=O)[C@@H]3CCCN3C(=O)c3ncnc4ccccc34)cc2)cc1)[C@@H]1CCCN1C(=O)c1ncnc2ccccc12	> 5000 nM	> 10000 nM	2300 nM	910 nM	–
O=C(Nc1ccc(/C=C/c2ccc(NC(=O)[C@@H]3CCCN3C(=O)c3nncc4ccccc34)cc2)cc1)[C@@H]1CCCN1C(=O)c1nncc2ccccc12	> 5000 nM	> 10000 nM	30 nM	1000 nM	–
O=C(Nc1ccc(/C=C/c2ccc(NC(=O)[C@@H]3CCCN3C(=O)c3nc(Cl)cc4ccccc34)cc2)cc1)[C@@H]1CCCN1C(=O)c1nc(Cl)cc2ccccc12	> 10000 nM	> 10000 nM	23 nM	62 nM	–
O=C(Nc1ccc(/C=C/c2ccc(NC(=O)[C@@H]3CCCN3C(=O)c3ncc(Cl)c4ccccc34)cc2)cc1)[C@@H]1CCCN1C(=O)c1ncc(Cl)c2ccccc12	> 10000 nM	> 10000 nM	69 nM	282 nM	–
O=C(Nc1ccc(/C=C/c2ccc(NC(=O)[C@@H]3CCCN3C(=O)c3nccc4c(Cl)cccc34)cc2)cc1)[C@@H]1CCCN1C(=O)c1nccc2c(Cl)cccc12	> 10000 nM	> 10000 nM	139 nM	255 nM	–
O=C(Nc1ccc(/C=C/c2ccc(NC(=O)[C@@H]3CCCN3C(=O)c3nccc4cc(Cl)ccc34)cc2)cc1)[C@@H]1CCCN1C(=O)c1nccc2cc(Cl)ccc12	2100 nM	> 10000 nM	110 nM	761 nM	–
O=C(Nc1ccc(/C=C/c2ccc(NC(=O)[C@@H]3CCCN3C(=O)c3nccc4ccc(Cl)cc34)cc2)cc1)[C@@H]1CCCN1C(=O)c1nccc2ccc(Cl)cc12	> 10000 nM	> 10000 nM	36 nM	> 10000 nM	–
O=C(Nc1ccc(/C=C/c2ccc(NC(=O)[C@@H]3CCCN3C(=O)c3nc(F)cc4ccccc34)cc2)cc1)[C@@H]1CCCN1C(=O)c1nc(F)cc2ccccc12	> 10000 nM	> 10000 nM	27 nM	70 nM	–
O=C(Nc1ccc(/C=C/c2ccc(NC(=O)[C@@H]3CCCN3C(=O)c3nccc4c(F)cccc34)cc2)cc1)[C@@H]1CCCN1C(=O)c1nccc2c(F)cccc12	7900 nM	> 10000 nM	42 nM	236 nM	–
Cc1cc2ccccc2c(C(=O)N2CCC[C@H]2C(=O)Nc2ccc(/C=C/c3ccc(NC(=O)[C@@H]4CCCN4C(=O)c4nc(C)cc5ccccc45)cc3)cc2)n1	> 10000 nM	> 10000 nM	6 nM	329 nM	–
Cc1cccc2c(C(=O)N3CCC[C@H]3C(=O)Nc3ccc(/C=C/c4ccc(NC(=O)[C@@H]5CCCN5C(=O)c5nccc6c(C)cccc56)cc4)cc3)nccc12	> 10000 nM	> 10000 nM	< 5 nM	> 10000 nM	–
COc1cc2ccccc2c(C(=O)N2CCC[C@H]2C(=O)Nc2ccc(/C=C/c3ccc(NC(=O)[C@@H]4CCCN4C(=O)c4nc(OC)cc5ccccc45)cc3)cc2)n1	> 10000 nM	> 10000 nM	32 nM	> 10000 nM	–
COc1cccc2c(C(=O)N3CCC[C@H]3C(=O)Nc3ccc(/C=C/c4ccc(NC(=O)[C@@H]5CCCN5C(=O)c5nccc6c(OC)cccc56)cc4)cc3)nccc12	> 10000 nM	> 10000 nM	215 nM	175 nM	–
O=C(Nc1ccc(/C=C/c2ccc(NC(=O)[C@@H]3CCCN3C(=O)c3cc(Cl)cc4ccccc34)cc2)cc1)[C@@H]1CCCN1C(=O)c1cc(Cl)cc2ccccc12	> 10000 nM	> 10000 nM	240 nM	> 10000 nM	–
O=C(Nc1ccc(/C=C/c2ccc(NC(=O)[C@@H]3CCCN3C(=O)c3nc(Cl)cc4c(F)cccc34)cc2)cc1)[C@@H]1CCCN1C(=O)c1nc(Cl)cc2c(F)cccc12	> 10000 nM	> 10000 nM	18 nM	42 nM	–
COc1cccc2nc(C(=O)N3CCC[C@H]3C(=O)Nc3ccc(/C=C/c4ccc(NC(=O)[C@@H]5CCCN5C(=O)c5ccc6c(OC)cccc6n5)cc4)cc3)ccc12	> 10000 nM	> 10000 nM	971 nM	> 10000 nM	–
COc1ccc2ccc(C(=O)N3CCC[C@H]3C(=O)Nc3ccc(/C=C/c4ccc(NC(=O)[C@@H]5CCCN5C(=O)c5ccc6ccc(OC)cc6n5)cc4)cc3)nc2c1	> 10000 nM	> 10000 nM	62 nM	126 nM	–
C=Cc1ccccc1C(=O)N1CCC[C@H]1C(=O)Nc1ccc(/C=C/c2ccc(NC(=O)[C@@H]3CCCN3C(=O)c3ccccc3C=C)cc2)cc1	> 5000 nM	> 10000 nM	1200 nM	1100 nM	–
CCc1cccnc1C(=O)N1CCC[C@H]1C(=O)Nc1ccc(/C=C/c2ccc(NC(=O)[C@@H]3CCCN3C(=O)c3ncccc3CC)cc2)cc1	3100 nM	> 10000 nM	46 nM	720 nM	–
CCc1ccnc(C(=O)N2CCC[C@H]2C(=O)Nc2ccc(/C=C/c3ccc(NC(=O)[C@@H]4CCCN4C(=O)c4cc(CC)ccn4)cc3)cc2)c1	> 5000 nM	> 10000 nM	390 nM	4100 nM	–
C=Cc1cccnc1C(=O)N1CCC[C@H]1C(=O)Nc1ccc(/C=C/c2ccc(NC(=O)[C@@H]3CCCN3C(=O)c3ncccc3C=C)cc2)cc1	> 5000 nM	> 10000 nM	320 nM	3500 nM	–
O=C(Nc1ccc(/C=C/c2ccc(NC(=O)[C@@H]3CCCN3C(=O)c3ncccc3-c3ccccc3)cc2)cc1)[C@@H]1CCCN1C(=O)c1ncccc1-c1ccccc1	> 5000 nM	> 10000 nM	820 nM	2200 nM	–
